In ChEMBL document CHEMBL1629663, “Postantibiotic effects of telavancin against 16 gram-positive organisms” (Antimicrob Agents Chemother, 2009):
Values after ≈ are worked out from the molar mass of the structure shown.

Key:
Staphylococcus aureus [1] = experiment: Antimicrobial activity against heterogenous vancomycin-intermediate-, methicillin-resistant Staphylococcus aureus 618 by microdilution method; type: functional
Staphylococcus aureus [2] = experiment: Antimicrobial activity against vancomycin-intermediate-, methicillin-resistant Staphylococcus aureus 555 by microdilution method; type: functional
Staphylococcus aureus [3] = experiment: Antimicrobial activity against vancomycin-intermediate-, methicillin-resistant Staphylococcus aureus 1984 assessed as time required to induce sub-MIC effect at 0.4 times MIC […] by plate counting method; type: functional
Summary of the method: (§1)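 SME, viable plate count method: no prior drug exposure. About 5 × 10^6 CFU/ml in Mueller-Hinton broth at 35°C received 0.2, 0.3 or 0.4× MIC, alongside a drug-free tube. Counts were taken at the start, then every 2 h until McFarland no. 1 turbidity, as log10 CFU/ml against time. Two separate experiments, each with a new inoculum.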

Enterococcus faecium [4] = experiment: Antimicrobial activity against Enterococcus faecium HMC 588 assessed as time required to induce sub-MIC effect at 0.4 times MIC exposed for 2 hrs by plate counting method; type: functional
Summary of the method: (§2)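 Unexposed Mueller-Hinton broth cultures (about 5 × 10^6 CFU/ml, 35°C) were handled as in the PA-SME set but without the 10× MIC pre-exposure. They were diluted 1:1,000, then given telavancin at final 0.2, 0.3 or 0.4× MIC, with a drug-free control. Viable counts were taken every 2 h until McFarland no. 1 turbidity. Effect duration comes from log10 CFU/ml-time plots; two separate experiments with new inocula.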

Staphylococcus aureus [5] = experiment: Antimicrobial activity against vancomycin-susceptible-, methicillin-resistant Staphylococcus aureus 1307 assessed as time required to induce post antibiotic sub-MIC effect at 0.4 times MIC […] by plate counting method; type: functional
Summary of the method: (§3)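 After 1 h preexposure to 10× MIC at 35°C and 1:1,000 dilution, cultures were split, and drug was re-added to final 0.2, 0.3 or 0.4× MIC, with a drug-free tube. Viable counts were taken every 2 h until McFarland 1 turbidity. Duration was derived from log10 CFU/ml versus time curves. Two experiments were run, each with a new inoculum.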

Staphylococcus aureus [6] = experiment: Antimicrobial activity against vancomycin-intermediate-, methicillin-resistant Staphylococcus aureus 1984 assessed as time required to induce post antibiotic sub-MIC effect at 0.4 times MIC […] by plate counting method; type: functional
Summary of the method: (§4)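 PAE was first induced with 10× MIC for 1 h at 35°C (inoculum about 5 × 10^6 CFU/ml, Mueller-Hinton broth) and ended by 1:1,000 dilution. Cultures were then split and given 0.2, 0.3 or 0.4× MIC, with one tube left without drug. Viable counts were taken before exposure, after dilution, then every 2 h until McFarland no. 1 turbidity. Two separate experiments, each with a new inoculum.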

[7] = Elimination half life in healthy human at 5 mg/kg, iv; type: ADME, organism-based; parameters: dose 5 mg/kg, route intravenous; settings: in vivo, read-out: beta t1/2
Enterococcus faecalis [8] = experiment: Antimicrobial activity against Enterococcus faecalis HMC 571 by microdilution method; type: functional
Enterococcus faecium [9] = experiment: Antimicrobial activity against Enterococcus faecium HMC 588 by microdilution method; type: functional
Enterococcus faecalis [10] = experiment: Antimicrobial activity against Enterococcus faecalis ATCC 29212 assessed as post-antibiotic effect at 10 times MIC pre-exposed to Telavancin for 1 hr by plate counting method; type: functional
Summary of the method: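 Organisms were suspended in Mueller-Hinton broth from overnight blood agar colonies at about 5 × 10^6 CFU/ml. Cultures were exposed to telavancin at 10× MIC for 1 h at 35°C in a shaking water bath, then diluted 1:1,000 to remove the drug, with an untreated growth control. Viable counts were taken before exposure, at 0 h, then every 2 h until McFarland no. 1 turbidity. PAE = T − C, the time to a 1 log10 rise. Two experiments.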

Staphylococcus aureus [11] = experiment: Antimicrobial activity against vancomycin-susceptible-, methicillin-resistant Staphylococcus aureus ATCC 33591 assessed as time required to induce sub-MIC effect at 0.2 times MIC exposed for 2 hrs by plate counting method; type: functional
Summary of the method: (§5)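 Sub-MIC effect: cultures not preexposed to drug were diluted and handled as in the PA-SME procedure in Mueller-Hinton broth with final 0.2, 0.3 or 0.4× MIC, plus a drug-free control. Viable plate counts were taken every 2 h until McFarland 1 turbidity. Duration was derived from growth curves. Two experiments were run, each with a new inoculum.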

Staphylococcus aureus [12] = experiment: Antimicrobial activity against heterogenous vancomycin-intermediate-, methicillin-resistant Staphylococcus aureus 873 assessed as time required to induce post antibiotic sub-MIC effect at 0.2 times MIC pre-exposed to Telavancin […] by plate counting method; type: functional; summary of the method: as §4
Streptococcus pyogenes [13] = experiment: Antimicrobial activity against Streptococcus pyogenes HMC 414 assessed as time required to induce post antibiotic sub-MIC effect at 0.2 times MIC pre-exposed to Telavancin for 2 hrs by plate counting method; type: functional; settings: in the assay text read “for 1 hr” for “for 2 hrs”
Summary of the method: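 Mueller-Hinton broth cultures of about 5 × 10^6 CFU/ml were pre-exposed to telavancin at 10× MIC for 1 h at 35°C, then diluted 1:1,000. Telavancin was re-added to final 0.2, 0.3 or 0.4× MIC, alongside a drug-free tube. Viable counts were taken before exposure, after dilution, then every 2 h until McFarland no. 1 turbidity. Duration comes from log10 CFU/ml-versus-time plots; two separate experiments with fresh inocula.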

Staphylococcus aureus [14] = experiment: Antimicrobial activity against vancomycin-intermediate-, methicillin-resistant Staphylococcus aureus 770 assessed as time required to induce sub-MIC effect at 0.3 times MIC exposed for 2 hrs by plate counting method; type: functional; summary of the method: as §1
Streptococcus pyogenes [15] = experiment: Antimicrobial activity against Streptococcus pyogenes HMC 414 assessed as time required to induce sub-MIC effect at 0.3 times MIC exposed for 2 hrs by plate counting method; type: functional; summary of the method: as §2
Streptococcus agalactiae = experiment: Antimicrobial activity against Streptococcus agalactiae HMC 5 assessed as time required to induce sub-MIC effect at 0.3 times MIC exposed for 2 hrs by plate counting method; type: functional; summary of the method: as §2
Enterococcus faecalis [16] = experiment: Antimicrobial activity against Enterococcus faecalis ATCC 29212 assessed as time required to induce sub-MIC effect at 0.3 times MIC exposed for 2 hrs by plate counting method; type: functional; summary of the method: as §2
Enterococcus faecium [17] = experiment: Antimicrobial activity against Enterococcus faecium HMC 588 assessed as time required to induce sub-MIC effect at 0.3 times MIC exposed for 2 hrs by plate counting method; type: functional; summary of the method: as §2
Staphylococcus aureus [18] = experiment: Antimicrobial activity against heterogenous vancomycin-intermediate-, methicillin-resistant Staphylococcus aureus 618 assessed as time required to induce post antibiotic sub-MIC effect at 0.3 times MIC […] by plate counting method; type: functional; summary of the method: as §4
Staphylococcus aureus [19] = experiment: Antimicrobial activity against vancomycin-resistant-, methicillin-resistant Staphylococcus aureus 510 assessed as time required to induce post antibiotic sub-MIC effect at 0.3 times MIC […] by plate counting method; type: functional; summary of the method: as §3
Staphylococcus aureus [20] = experiment: Antimicrobial activity against vancomycin-susceptible-, methicillin-resistant Staphylococcus aureus 1130 assessed as time required to induce sub-MIC effect at 0.4 times MIC exposed for 2 hrs by plate counting method; type: functional; summary of the method: as §5
Staphylococcus aureus [21] = experiment: Antimicrobial activity against vancomycin-susceptible-, methicillin-resistant Staphylococcus aureus 1307 assessed as time required to induce sub-MIC effect at 0.4 times MIC exposed for 2 hrs by plate counting method; type: functional; summary of the method: as §5

CCCCCCCCCCNCCN[C@@]1(C)C[C@H](O[C@H]2[C@H](Oc3c4cc5cc3Oc3ccc(cc3Cl)[C@@H](O)[C@@H](NC(=O)[C@@H](CC(C)C)NC)C(=O)N[C@@H](CC(N)=O)C(=O)N[C@H]5C(=O)N[C@H]3C(=O)N[C@H](C(=O)N[C@H](C(=O)O)c5cc(O)c(CNCP(=O)(O)O)c(O)c5-c5cc3ccc5O)[C@H](O)c3ccc(c(Cl)c3)O4)O[C@H](CO)[C@@H](O)[C@@H]2O)O[C@@H](C)[C@H]1O [TELAVANCIN]
MIC (Staphylococcus aureus [1]): 0.12 µg/mL (≈ 0.0684 µM) | MIC (Staphylococcus aureus [2]): 0.5 µg/mL (≈ 0.285 µM) | PAE (Staphylococcus aureus [3]): 10 h | PAE (Enterococcus faecium [4]): 8.8 h | PAE (Staphylococcus aureus [5]): > 10.5 h | PAE (Staphylococcus aureus [6]): > 10 h | half-life [7]: > 7 h | MIC (Enterococcus faecalis [8]): 0.25 µg/mL (≈ 0.142 µM) | MIC (Enterococcus faecium [9]): 0.12 µg/mL (≈ 0.0684 µM) | PAE (Enterococcus faecalis [10]): 0.3 h | PAE (Staphylococcus aureus [11]): 0.3 h | PAE (Staphylococcus aureus [12]): 3.6 h | PAE (Streptococcus pyogenes [13]): 8.7 h | PAE (Staphylococcus aureus [14]): 0.8 h | PAE (Streptococcus pyogenes [15]): 0 h | PAE (Streptococcus agalactiae): 2.1 h | PAE (Enterococcus faecalis [16]): 2 h | PAE (Enterococcus faecium [17]): 7.2 h | PAE (Staphylococcus aureus [18]): 8.3 h | PAE (Staphylococcus aureus [19]): 6 h | PAE (Staphylococcus aureus [20]): 6.5 h | PAE (Staphylococcus aureus [21]): 6.3 h
